As usually defined, the Kd is the constant that tells how readily two partners part at equilibrium.

In experiment [1] the target is E7 LxCxE peptide LxCxE peptide (Human papillomavirus type 16) (UniProt P03129). The conditions noted are these: cited from earlier work.
The next experiment concerns SiHa cells. Description: Flow cytometry, DNA content by propidium iodide staining. It is filed as cell-based, human. The conditions noted are these: 2 µM, 48 hours. A digest of the protocol:
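Cells seeded at 1×105 per 60 mm dish; next day test compound or DMSO added for 48 hr. Cells trypsinized, PBS-washed, fixed in 80% ethanol, pelleted 500g 5 min, stained with PI (100 µL 2mg/ml PI plus 10 µg RNase A in 10 mL PBS). DNA content analysed by flow cytometry; apoptotic fraction taken from area under the corresponding histogram region.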
(Flow cytometry measures light scatter and fluorescence of single cells or particles in a stream.)

Experiment [2] concerns the target T1, GST-pRbABC (residues 376–928) (UniProt P06400 376-928).
T1 sequence (looked up): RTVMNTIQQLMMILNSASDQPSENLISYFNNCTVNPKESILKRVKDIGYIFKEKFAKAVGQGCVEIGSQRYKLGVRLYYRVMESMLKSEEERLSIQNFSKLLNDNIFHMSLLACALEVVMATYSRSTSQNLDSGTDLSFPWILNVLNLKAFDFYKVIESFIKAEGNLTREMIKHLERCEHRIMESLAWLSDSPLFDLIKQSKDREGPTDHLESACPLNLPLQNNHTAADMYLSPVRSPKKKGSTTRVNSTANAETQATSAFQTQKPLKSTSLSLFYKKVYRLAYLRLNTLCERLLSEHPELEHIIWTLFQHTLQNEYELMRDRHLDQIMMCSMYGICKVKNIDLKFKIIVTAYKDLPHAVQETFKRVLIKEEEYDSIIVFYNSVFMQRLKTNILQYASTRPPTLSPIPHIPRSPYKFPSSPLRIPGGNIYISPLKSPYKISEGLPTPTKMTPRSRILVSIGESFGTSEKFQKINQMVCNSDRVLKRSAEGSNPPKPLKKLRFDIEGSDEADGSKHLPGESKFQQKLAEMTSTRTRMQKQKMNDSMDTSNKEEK
Description: ELISA. (In an ELISA, binding on a coated surface is turned into a signal by an enzyme label.)

Sequence of E7 LxCxE peptide LxCxE peptide (Human papillomavirus type 16) (P03129 whole entry, looked up): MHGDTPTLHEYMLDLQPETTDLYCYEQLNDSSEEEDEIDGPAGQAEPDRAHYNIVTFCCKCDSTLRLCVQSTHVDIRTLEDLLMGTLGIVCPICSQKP

For pRb (from UniProt P06400), the dissociation constant (Kd) in experiment [1] was 110 nM.
On to `CN[C@@H]1C[C@H]2O[C@@](C)([C@@H]1OC)n1c3ccccc3c3c4c(c5c6ccccc6n2c5c31)C(=O)NC4` [staurosporine, Staurosporine], for which the apoptotic cells with SiHa cells is given as 34.3%.

B1: 6xHis-HPV1AE7_(CR2-3) (residues 16–93) (domain or fragment)
chain: EPSVLDLDLYCYEEVPPDDIEEELVSPQQPYAVVASCAYCEKLVRLTVLADHSAIRQLEELLLRSLNIVCPLCTLQRQ
As to B1, the binding result in experiment [2] is “binds”.

B2: 6xHis-Ad5E1A_(CR1-3) (residues 36–189) (domain or fragment)
chain: SHFEPPTLHELYDLDVTAPEDPNEEAVSQIFPDSVMLAVQEGIDLLTFPPAPGSPEPPHLSRQPEQPEQRALGPVSMPNLVPEVIDLTCHEAGFPPSDDEDEEGEEFVLDYVEHPGHGCRSCHYHRRNTGDPDIMCSLCYMRTCGMFVYSPVSE
As to B2, the binding result in experiment [2] is “binds”.

The values above are taken from article PMC3334872 (Chemistry & biology, 2012).
